No end group written: not given here.
Columns and labels:
[1] = system: Staphylococcus aureus (NCTC10788); test: MIC/MBC broth-dilution assay; format: cell-based; conditions: S. aureus NCTC10788, MHB pH 7.4, 512 to 1 µM twofold, 1% DMSO
Method in brief: (§1)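 Broth dilution was run in Mueller Hinton Broth, pH 7.4, with peptide at final 512 to 1 µM in twofold steps. Peptide stocks were in DMSO, giving final 1% (v/v) DMSO, also used alone as vehicle control. Controls were culture without peptide for growth and fresh MHB as blank. Positive controls were 5 mg/L vancomycin (S. aureus, MRSA, E. faecalis) and 5 mg/L amphotericin B (C. albicans). Five independent experiments were run.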

[2] = system: Escherichia coli (NCTC10418); test: MIC/MBC broth-dilution assay; format: cell-based; conditions: E. coli NCTC10418, MHB pH 7.4, 512 to 1 µM twofold, 1% DMSO
Method in brief: as §1

[3] = system: Candida albicans (NCYC1467); test: MIC/MBC broth-dilution assay; format: cell-based; conditions: C. albicans NCYC1467, MHB pH 7.4, 512 to 1 µM twofold, 1% DMSO
Method in brief: as §1

[4] = system: methicillin-resistant S. aureus (MRSA) (NCTC12493); test: MIC/MBC broth-dilution assay; format: cell-based, Staphylococcus aureus; conditions: MHB pH 7.4, 512 to 1 µM twofold, 1% DMSO
Method in brief: as §1

[5] = system: Enterococcus faecalis (NCTC12697); test: MIC/MBC broth-dilution assay; format: cell-based; conditions: E. faecalis NCTC12697, MHB pH 7.4, 512 to 1 µM twofold, 1% DMSO
Method in brief: as §1

horse erythrocytes = test: Hemolysis assay; format: cell-based; conditions: peptides in PBS, 512 to 1 µM, 1% Triton-X100 = 100%
Method in brief: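 Horse erythrocytes were exposed to peptide in PBS at 512 to 1 µM. Erythrocytes in PBS defined 0% hemolysis and 1% (v/v) Triton X-100 defined 100%. HC50 (µM) was the concentration giving half-maximal hemolysis. Values are the mean with standard error from five independent experiments.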

MDA-MB-435S cells = test: MTT assay; format: cell-based, human; conditions: MB435s (MDA-MB-435S); peptides in serum-free medium
Method in brief: (§2)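 For MTT viability, MDA-MB-435S, U251MG, HCT116 and MCF-7 were grown in DMEM, and NCI-H157 and PC-3 in RPMI 1640. All media had 10% FBS and 1% penicillin–streptomycin. Peptides were diluted in serum-free medium. Untreated cells defined 100% viability, and LD50 was the median lethal dose. Values are the mean with standard error from five independent experiments.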

NCI-H157 cells = test: MTT assay; format: cell-based, human; conditions: peptides in serum-free medium
Method in brief: as §2

PC-3 cells = test: MTT assay; format: cell-based, human; conditions: peptides in serum-free medium
Method in brief: as §2

U251MG cells = test: MTT assay; format: cell-based, human; conditions: peptides in serum-free medium
Method in brief: as §2

HCT116 cells = test: MTT assay; format: cell-based, human; conditions: peptides in serum-free medium
Method in brief: as §2

MCF-7 cells [6] = test: MTT assay; format: cell-based, human; conditions: peptides in serum-free medium
Method in brief: as §2

MCF-7 cells [7] = format: cell-based, human; conditions: MCF-7, 10 µM peptide; 100% = 1% TritonX-100; five replicates
[8] = system: selected human cancer cell lines; test: MTT assay, all cancer cell lines examined; format: cell-based; conditions: all six cancer cell lines
Method in brief: as §2

Substance: FLSLIPAAISAVSALANHF-NH2 [PSPHa, Phylloseptin-PHa]
- MBC [1]: 16 µM
- MIC [1]: 8 µM
- MBC [2]: > 512 µM
- MIC [2]: > 512 µM
- MBC [3]: 32 µM
- MIC [3]: 32 µM
- MBC [4]: 128 µM
- MIC [4]: 64 µM
- MBC [5]: > 512 µM
- MIC [5]: > 512 µM
- HC50 of hemolysis on erythrocytes (horse erythrocytes): 52.17 µM
- LD50 of MTT assays (MDA-MB-435S cells): 28.48 µM
- LD50 of MTT assays (NCI-H157 cells): 37.61 µM
- LD50 of MTT assays (PC-3 cells): 37.96 µM
- LD50 of MTT assays (U251MG cells): 34.67 µM
- LD50 of MTT assays (HCT116 cells): 36.64 µM
- LD50 of MTT assays (MCF-7 cells [6]): 24.05 µM
- LDH release (MCF-7 cells [7]): not as potent as PSPHa2–5

Substance: FLSLIPKAISAVSALANHF-NH2 [PSPHa1]
- MBC [1]: 8 µM
- MIC [1]: 8 µM
- MBC [2]: 128 µM
- MIC [2]: 128 µM
- MBC [3]: 32 µM
- MIC [3]: 16 µM
- MBC [4]: 32 µM
- MIC [4]: 16 µM
- MBC [5]: 32 µM
- MIC [5]: 32 µM
- HC50 of hemolysis on erythrocytes (horse erythrocytes): 197.7 µM
- LD50 of MTT assays (MDA-MB-435S cells): 32.41 µM
- LD50 of MTT assays (NCI-H157 cells): 41.73 µM
- LD50 of MTT assays (PC-3 cells): 32.89 µM
- LD50 of MTT assays (U251MG cells): 33.65 µM
- LD50 of MTT assays (HCT116 cells): 35.16 µM
- LD50 of MTT assays (MCF-7 cells [6]): 45.69 µM
- LDH release (MCF-7 cells [7]): lowest degree of LDH release

Substance: FLSLIPKAISAISALANHF-NH2 [PSPHa2]
- MBC [1]: 4 µM
- MIC [1]: 4 µM
- MBC [2]: 128 µM
- MIC [2]: 64 µM
- MBC [3]: 16 µM
- MIC [3]: 8 µM
- MBC [4]: 32 µM
- MIC [4]: 16 µM
- MBC [5]: 64 µM
- MIC [5]: 64 µM
- HC50 of hemolysis on erythrocytes (horse erythrocytes): 34.86 µM
- LD50 of MTT assays (MDA-MB-435S cells): 19.56 µM
- LD50 of MTT assays (NCI-H157 cells): 35.34 µM
- LD50 of MTT assays (PC-3 cells): 35.11 µM
- LD50 of MTT assays (U251MG cells): 36.46 µM
- LD50 of MTT assays (HCT116 cells): 37.4 µM
- LD50 of MTT assays (MCF-7 cells [6]): 26.49 µM

Substance: FLSLIPKIISAISALINHF-NH2 [PSPHa4]
- MBC [1]: 2 µM
- MIC [1]: 2 µM
- MBC [2]: > 512 µM
- MIC [2]: > 512 µM
- MBC [3]: 128 µM
- MIC [3]: 32 µM
- MBC [4]: 256 µM
- MIC [4]: 128 µM
- MBC [5]: 64 µM
- MIC [5]: 32 µM
- HC50 of hemolysis on erythrocytes (horse erythrocytes): 2.766 µM
- LD50 of MTT assays (MDA-MB-435S cells): 4.802 µM
- LD50 of MTT assays (NCI-H157 cells): 2.265 µM
- LD50 of MTT assays (PC-3 cells): 9.35 µM
- LD50 of MTT assays (U251MG cells): 9.547 µM
- LD50 of MTT assays (HCT116 cells): 6.779 µM
- LD50 of MTT assays (MCF-7 cells [6]): 15.01 µM

Substance: FLSLIPKAISAISALINHF-NH2 [PSPHa3]
- MBC [1]: 2 µM
- MIC [1]: 2 µM
- MBC [2]: > 512 µM
- MIC [2]: > 512 µM
- MBC [3]: 4 µM
- MIC [3]: 4 µM
- MBC [4]: 32 µM
- MIC [4]: 32 µM
- MBC [5]: 32 µM
- MIC [5]: 32 µM
- HC50 of hemolysis on erythrocytes (horse erythrocytes): 9.266 µM
- LD50 of MTT assays (MDA-MB-435S cells): 3.994 µM
- LD50 of MTT assays (NCI-H157 cells): 2.865 µM
- LD50 of MTT assays (PC-3 cells): 9.164 µM
- LD50 of MTT assays (U251MG cells): 10.85 µM
- LD50 of MTT assays (HCT116 cells): 11.71 µM
- LD50 of MTT assays (MCF-7 cells [6]): 10.48 µM

Substance: FLSLIPKIISAISALIKHF-NH2 [PSPHa5]
- MBC [1]: 2 µM
- MIC [1]: 2 µM
- MBC [2]: > 512 µM
- MIC [2]: > 512 µM
- MBC [3]: 128 µM
- MIC [3]: 32 µM
- MBC [4]: 128 µM
- MIC [4]: 64 µM
- MBC [5]: 32 µM
- MIC [5]: 16 µM
- HC50 of hemolysis on erythrocytes (horse erythrocytes): 1.074 µM
- LD50 of MTT assays (MDA-MB-435S cells): 3.553 µM
- LD50 of MTT assays (NCI-H157 cells): 3.614 µM
- LD50 of MTT assays (PC-3 cells): 4.256 µM
- LD50 of MTT assays (U251MG cells): 4.059 µM
- LD50 of MTT assays (HCT116 cells): 4.421 µM
- LD50 of MTT assays (MCF-7 cells [6]): 3.753 µM
- LD50 (MTT) for all the cell lines examined [8]: < 5 µM

Reference: article PMC6350648 (Drug Design, Development and Therapy, 2019)
